The values below come from paper PMC4474499 (Science Advances, 2015).

Molecules are shown by their SMILES.

In data set [1] the target is T1, human TLR3 (Homo sapiens, UniProt O15455).
T1 sequence (O15455 24-904): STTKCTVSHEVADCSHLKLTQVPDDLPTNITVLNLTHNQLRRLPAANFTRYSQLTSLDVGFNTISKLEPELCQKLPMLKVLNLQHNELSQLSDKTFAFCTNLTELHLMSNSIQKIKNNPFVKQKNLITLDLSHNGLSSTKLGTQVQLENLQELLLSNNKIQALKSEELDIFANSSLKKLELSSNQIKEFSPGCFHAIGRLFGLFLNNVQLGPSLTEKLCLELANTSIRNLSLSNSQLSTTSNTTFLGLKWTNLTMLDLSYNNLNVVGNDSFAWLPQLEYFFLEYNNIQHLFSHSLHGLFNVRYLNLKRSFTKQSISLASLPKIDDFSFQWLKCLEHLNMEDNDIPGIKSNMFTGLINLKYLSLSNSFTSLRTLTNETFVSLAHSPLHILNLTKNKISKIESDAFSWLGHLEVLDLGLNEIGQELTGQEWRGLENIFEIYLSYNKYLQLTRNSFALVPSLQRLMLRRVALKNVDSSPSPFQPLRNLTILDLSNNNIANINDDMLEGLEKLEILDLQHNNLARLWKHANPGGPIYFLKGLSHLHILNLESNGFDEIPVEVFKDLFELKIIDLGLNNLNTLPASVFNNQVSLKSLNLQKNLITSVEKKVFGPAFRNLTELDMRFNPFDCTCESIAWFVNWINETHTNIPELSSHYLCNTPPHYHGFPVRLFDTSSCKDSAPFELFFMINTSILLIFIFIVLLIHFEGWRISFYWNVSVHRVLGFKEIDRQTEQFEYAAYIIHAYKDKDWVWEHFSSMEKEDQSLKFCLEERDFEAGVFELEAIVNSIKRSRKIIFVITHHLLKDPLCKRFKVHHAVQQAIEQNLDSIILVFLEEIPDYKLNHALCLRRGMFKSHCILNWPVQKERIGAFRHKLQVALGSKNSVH
Briefly: SEAP reporter gene detection assay in HEK-Blue TLR3 cells. In kind it is cell-based. Particulars: 0 to 20 μM, 24 hours. In a few lines:
(§1)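 HEK 293 cells stably carrying the human TLR and a SEAP reporter, 4 × 10^4/well, grown 24 h. Then 24 h in Opti-MEM/0.5% FBS with test compound. Positive controls: poly(I:C) 0–10.9 μg/ml (TLR3), LPS 0–36.5 ng/ml (TLR4), FLA-BS 0–10 μg/ml (TLR5), R848 0–6 μg/ml (TLR7, TLR8). Supernatant heated 30 min at 65°C, then CSPD substrate added; luminescence read after 20 min.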
(In general: In a reporter assay the amount or activity of a reporter protein is the signal.)

In data set [2] the target is human TLR5 (Homo sapiens, UniProt O60602). Briefly: SEAP reporter gene detection assay in HEK-Blue TLR5 cells. The data set is classed as cell-based. Conditions: 0 to 20 μM, 24 hours. The method in brief:
as §1

In data set [3] the test system is NF-κB. Put plainly: U937 NF-κB–GFP reporter assay. In kind it is cell-based, human. Particulars: U937 cells.
Data set [4] has as its system Raw 264.7 cells. Briefly: In vitro NO activation assay for Raw 264.7 cells. In kind it is cell-based, mouse. Conditions: Raw 264.7 cells, 24 hours. In a few lines:
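RAW 264.7 cells, 80,000/well, grown 24 h. Non-adherent cells removed; medium changed to unsupplemented RPMI 1640. Treated 24 h with test compound, or 66 nM (100 ng/ml) Pam3CSK4 as control. Supernatant reacted 15 min in the dark with 2,3-diaminonaphthalene in HCl, quenched with NaOH. Fluorescence read at ex 365/em 450 nm; nitrite calculated from a standard curve.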

Data set [5] has as its system TNF-α. Put plainly: TNF-α ELISA in Raw 264.7 cells. The data set is classed as cell-based. Conditions: Mus musculus, RAW264.7, 24 h, read-out: EC50, TNF-α production. The method in brief:
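RAW 264.7 cells, 1 × 10^6/well in six-well plates, grown 24 h. Medium refreshed (RPMI 1640). Treated 24 h with test compound; 66 nM Pam3CSK4 as positive control. Supernatants frozen at −80°C. TNF-α quantified by sandwich ELISA against recombinant cytokine standards, each sample in triplicate.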
In general terms: In an ELISA, binding on a coated surface is turned into a signal by an enzyme label.

Data set [6] concerns Raw 264.7 cells. Briefly: Quantitative RT-PCR of mRNA levels in Raw 264.7 macrophage cells. The data set is classed as cell-based, mouse. In a few lines:
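RAW 264.7 cells, 1 × 10^6/well, grown 24 h, then given fresh RPMI 1640. Exposed to test compound, or 33 nM (50 ng/ml) Pam3CSK4, for 0, 2, 8 or 24 h. Cells washed in cold PBS and frozen. Total RNA extracted (RNeasy) for qRT-PCR. Fold change calculated by ΔΔCt versus DMSO-treated cells, means ± SD.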

Data set [7] addresses hTLR1 and hTLR2 (Homo sapiens, UniProt O60603+Q15399). Briefly: SEC-LS assay of TLR1/2 heterodimer formation. The data set is classed as biochemical. Particulars: CU-T12-9 0 to 40 μM or Pam3CSK4 260 nM (400 ng/ml). The method in brief:
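Human TLR2 in PBS pH 7.4 preincubated 2 h at RT with test compound or Pam3CSK4. Equimolar hTLR1 then added (final about 10 μM each) for 2 h at 37°C. Both proteins were baculovirus/insect-cell products. Samples filtered (0.1 μm) and run on size-exclusion column in PBS at 1 ml/min. Detection by in-line multi-angle light scattering, refractive index and UV.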

Data set [8] deals with HEK-Blue hTLR2 cells. Briefly: MTT cell viability assay in HEK-Blue hTLR2 cells. The data set is classed as cell-based, human. Particulars: up to 100 μM, 24 h. The method in brief: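 HEK-Blue hTLR2 cells, 40,000/well in DMEM/10% FBS, grown 24 h at 37°C, 5% CO2. Medium then replaced by Opti-MEM (0.5% FBS, non-essential amino acids) with compounds at 0–100 μM for 24 h. MTT added for 4 h; formazan dissolved in DMSO; A560 read. Cytotoxicity % = 1 − (sample − blank)/(control − blank), ×100.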
In general terms: Tetrazolium assays rely on reduction of a dye to a coloured formazan, in cell work by metabolically active cells.

Usually EC50 stands for the concentration giving half of the maximal effect.

hTLR1 and hTLR2, sequence (Q15399 25-580 limits assumed): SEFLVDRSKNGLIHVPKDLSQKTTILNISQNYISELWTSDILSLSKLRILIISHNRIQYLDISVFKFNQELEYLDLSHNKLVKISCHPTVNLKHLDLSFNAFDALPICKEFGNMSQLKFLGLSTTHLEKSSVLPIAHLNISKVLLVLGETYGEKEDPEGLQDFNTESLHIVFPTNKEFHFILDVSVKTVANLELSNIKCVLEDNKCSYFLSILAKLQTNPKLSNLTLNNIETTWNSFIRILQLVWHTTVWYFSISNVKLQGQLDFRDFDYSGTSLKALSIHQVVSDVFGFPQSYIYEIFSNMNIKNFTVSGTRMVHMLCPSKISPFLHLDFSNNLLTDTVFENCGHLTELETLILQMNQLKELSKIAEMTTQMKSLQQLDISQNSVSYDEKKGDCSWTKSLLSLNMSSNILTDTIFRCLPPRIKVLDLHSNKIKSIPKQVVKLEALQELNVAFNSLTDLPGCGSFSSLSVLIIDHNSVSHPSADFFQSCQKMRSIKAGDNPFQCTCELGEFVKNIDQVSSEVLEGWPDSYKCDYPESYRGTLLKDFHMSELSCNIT
hTLR1 and hTLR2, sequence (O60603 21-588 limits assumed): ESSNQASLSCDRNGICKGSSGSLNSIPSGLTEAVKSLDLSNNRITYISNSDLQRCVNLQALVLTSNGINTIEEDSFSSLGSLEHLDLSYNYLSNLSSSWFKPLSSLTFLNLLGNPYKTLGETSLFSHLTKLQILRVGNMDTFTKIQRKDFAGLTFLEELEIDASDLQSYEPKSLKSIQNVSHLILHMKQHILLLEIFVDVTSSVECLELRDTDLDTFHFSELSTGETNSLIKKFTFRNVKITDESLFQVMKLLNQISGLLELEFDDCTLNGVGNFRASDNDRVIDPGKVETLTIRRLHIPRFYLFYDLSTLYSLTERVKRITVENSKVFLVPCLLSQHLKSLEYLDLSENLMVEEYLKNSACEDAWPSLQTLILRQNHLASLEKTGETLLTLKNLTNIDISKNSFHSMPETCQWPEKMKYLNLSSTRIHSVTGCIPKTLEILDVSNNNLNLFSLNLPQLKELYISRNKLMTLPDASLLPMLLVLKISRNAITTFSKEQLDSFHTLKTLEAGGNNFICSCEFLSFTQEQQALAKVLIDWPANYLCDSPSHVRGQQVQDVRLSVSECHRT
human TLR5, sequence (O60602 21-858): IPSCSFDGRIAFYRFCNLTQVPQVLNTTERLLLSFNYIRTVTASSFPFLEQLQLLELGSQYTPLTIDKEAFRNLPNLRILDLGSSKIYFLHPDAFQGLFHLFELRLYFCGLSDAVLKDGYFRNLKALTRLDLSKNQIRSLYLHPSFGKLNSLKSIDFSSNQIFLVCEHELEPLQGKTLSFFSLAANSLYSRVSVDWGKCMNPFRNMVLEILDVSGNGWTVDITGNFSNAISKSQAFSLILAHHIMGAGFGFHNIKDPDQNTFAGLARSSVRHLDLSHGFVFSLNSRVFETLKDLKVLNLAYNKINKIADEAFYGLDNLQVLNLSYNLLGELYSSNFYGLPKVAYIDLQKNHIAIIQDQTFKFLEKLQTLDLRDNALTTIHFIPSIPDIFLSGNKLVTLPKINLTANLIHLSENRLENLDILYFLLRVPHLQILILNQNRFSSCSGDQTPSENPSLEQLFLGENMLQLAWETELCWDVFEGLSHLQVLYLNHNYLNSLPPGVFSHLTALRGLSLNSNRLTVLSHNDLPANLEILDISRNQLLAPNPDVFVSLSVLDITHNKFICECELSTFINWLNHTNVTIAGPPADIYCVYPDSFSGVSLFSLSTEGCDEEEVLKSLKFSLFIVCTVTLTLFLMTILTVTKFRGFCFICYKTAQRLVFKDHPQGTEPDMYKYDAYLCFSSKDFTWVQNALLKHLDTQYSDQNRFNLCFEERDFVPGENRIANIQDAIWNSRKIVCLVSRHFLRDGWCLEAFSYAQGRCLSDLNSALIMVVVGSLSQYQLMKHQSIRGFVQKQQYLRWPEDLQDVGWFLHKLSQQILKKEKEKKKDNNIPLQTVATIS

Consider `CNc1ccc([N+](=O)[O-])cc1-n1cnc(-c2ccc(C(F)(F)F)cc2)c1` [CU-T12-9, N-methyl-4-nitro-2-(4-(4-(trifluoromethyl)phenyl)-1H-imidazol-1-yl)aniline], for which the “activation of SEAP signaling, TLR3” value in data set [1] is “not in other TLR-overexpressing cells”. In addition, the “activation of SEAP signaling, TLR5” value in data set [2] was “not in other TLR-overexpressing cells”. The NF-κB activation entry in data set [3] (5 μM, 24 hours) is on record as “comparable activation to 66 nM (100 ng/ml) Pam3CSK4”; in data set [3] (20 μM (GA even up to 100 μM)), “excellent NF-κB activation”. In addition, in data set [4], the NO production result was “efficiently triggered NO production”. In data set [5], the 50% effective concentration (EC50) came to 60.5 ± 17 nM. In addition, the “TLR1 mRNA” value in data set [6] (1 μM CU-T12-9, 24 hours) is “potently increased”. In addition, the “time of highest TLR2 mRNA expression” value in data set [6] (1 μM CU-T12-9 or 33 nM (50 ng/ml) Pam3CSK4, measured at 2, 8, 24 hours) stood at 2 h. Further, the “IL-10 mRNA” value in data set [6] (2 hours, decreased over time) is given as “up-regulated”. The “TNF mRNA expression” value in data set [6] (over time, maximal expression after 8 hours) was “increased”. For the same compound, the “iNOS mRNA expression” value in data set [6] (over time, peaked at 24 hours) is reported as “increased”. Also, the TLR1/2 heterodimer formation entry in data set [7] is listed as “Heterodimer formation was detected”. Also, the cytotoxicity result in data set [8] is reported as “negligible cytotoxicity”.
